Experimental data reported in ChEMBL document CHEMBL3872230, “Inhibition of the enzymes in the leukotriene and prostaglandin pathways in inflammation by 3-aryl isocoumarins” (Eur J Med Chem, 2016).
Calls of active or inactive are those of the source. The rule behind the calls is not given here.

B1: Polyunsaturated fatty acid 5-lipoxygenase (Homo sapiens), P09917 (protein)
chain: MPSYTVTVATGSQWFAGTDDYIYLSLVGSAGCSEKHLLDKPFYNDFERGAVDSYDVTVDEELGEIQLVRIEKRKYWLNDDWYLKYITLKTPHGDYIEFPCYRWITGDVEVVLRDGRAKLARDDQIHILKQHRRKELETRQKQYRWMEWNPGFPLSIDAKCHKDLPRDIQFDSEKGVDFVLNYSKAMENLFINRFMHMFQSSWNDFADFEKIFVKISNTISERVMNHWQEDLMFGYQFLNGCNPVLIRRCTELPEKLPVTTEMVECSLERQLSLEQEVQQGNIFIVDFELLDGIDANKTDPCTLQFLAAPICLLYKNLANKIVPIAIQLNQIPGDENPIFLPSDAKYDWLLAKIWVRSSDFHVHQTITHLLRTHLVSEVFGIAMYRQLPAVHPIFKLLVAHVRFTIAINTKAREQLICECGLFDKANATGGGGHVQMVQRAMKDLTYASLCFPEAIKARGMESKEDIPYYFYRDDGLLVWEAIRTFTAEVVDIYYEGDQVVEEDPELQDFVNDVYVYGMRGRKSSGFPKSVKSREQLSEYLTVVIFTASAQHAAVNFGQYDWCSWIPNAPPTMRAPPPTAKGVVTIEQIVDTLPDRGRSCWHLGAVWALSQFQENELFLGMYPEEHFIEKPVKEAMARFRKNLEAIVSVIAERNKKKQLPYYYLSPDRIPNSVAI

What was measured:
[1] = Antioxidant activity assessed as DPPH radical scavenging activity at 50 uM after 30 mins; format: functional
[2] = Cytotoxicity against human HeLa cells assessed as cell proliferation at 50 uM after 24 hrs by MTT assay; format: toxicity, cell-based; settings: read-out: Activity
[3] = molecular target: T1, Polyunsaturated fatty acid 5-lipoxygenase (Homo sapiens) (UniProt P09917); experiment: Inhibition of human recombinant 5-LOX expressed in Escherichia coli BL21 assessed as decrease in 5-HPETE production at 50 uM preincubated with enzyme followed by arachidonic acid substrate addition by UV-vis spectrophotometry
T1 sequence (whole entry): B1 chain

[4] = molecular target: T2, Prostaglandin E synthase (Homo sapiens) (UniProt O14684); experiment: Inhibition of mPGES1 in human HeLa cells assessed as reduction in TNF-alpha induced PGE2 production at 50 uM preincubated for 2 hrs followed by TNF-alpha addition for 24 hrs by ELISA; format: cell-based
T2 sequence (whole entry): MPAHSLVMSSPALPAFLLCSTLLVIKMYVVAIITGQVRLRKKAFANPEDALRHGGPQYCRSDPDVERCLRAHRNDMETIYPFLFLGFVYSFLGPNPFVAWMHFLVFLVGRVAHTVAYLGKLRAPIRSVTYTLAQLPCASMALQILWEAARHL
Summary of the method: (§1)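 Read-out was PGE2 released into the HeLa culture supernatant, measured with an ELISA kit.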

Prostaglandin E synthase [5] = molecular target: T3, Prostaglandin E synthase (Homo sapiens, UniProt O14684); experiment: Inhibition of mPGES1 in human HeLa cells assessed as reduction in TNF-alpha induced PGE2 production preincubated for 2 hrs followed by TNF-alpha addition for 24 hrs by ELISA; format: cell-based; summary of the method: as §1
T3 sequence (O14684 whole entry): T2 sequence (whole entry)

HeLa [6] = experiment: Inhibition of COX-2 mRNA expression in human HeLa cells at 5 uM by RT-PCR method; format: functional, cell-based
Summary of the method: (§2)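 Real-time PCR on treated HeLa cells. mRNA levels were normalized to untreated cells and to β-actin, and significance was assessed by 2-way ANOVA.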

[7] = molecular target: T4, Prostaglandin E synthase/G/H synthase 2 (Homo sapiens) (UniProt P35354+O14684); experiment: Inhibition of COX-2/mPGES1 in human HeLa cells assessed as reduction in TNF-alpha induced PGE2 production at 5 uM preincubated for 15 mins followed by arachidonic acid addition for 15 mins by ELISA; format: cell-based
Summary of the method: (§3)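 HeLa cells primed with TNF at 50 ng/ml to induce mPGES1, then exposed to compound for 15 min, then challenged with exogenous arachidonic acid for a further 15 min. PGE2 released into the culture supernatant was quantified by ELISA.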

[8] = molecular target: T4, Prostaglandin E synthase/G/H synthase 2 (Homo sapiens); experiment: Inhibition of COX-2/mPGES1 in human HeLa cells assessed as reduction in TNF-alpha induced PGE2 production at 5 uM after 15 mins followed by ELISA; format: cell-based
Summary of the method: (§4)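 TNF-treated HeLa cells were exposed to compound for 15 min without added arachidonic acid. PGE2 released into the culture supernatant was measured by ELISA.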

HeLa [9] = experiment: Inhibition of mPGES1 mRNA expression in human HeLa cells at 5 uM by RT-PCR method; format: functional, cell-based; summary of the method: as §2
[10] = molecular target: T5, Polyunsaturated fatty acid 5-lipoxygenase (Homo sapiens, UniProt P09917); experiment: Inhibition of human recombinant 5-LOX expressed in Escherichia coli BL21 assessed as decrease in 5-HPETE production preincubated with enzyme followed by arachidonic acid substrate addition by UV-vis spectrophotometry
T5 sequence (P09917 whole entry): B1 chain

[11] = molecular target: T2, Prostaglandin E synthase (Homo sapiens); experiment: Inhibition of mPGES1 in human HeLa cells assessed as reduction in TNF-alpha induced PGE2 production at 5 uM preincubated for 2 hrs followed by TNF-alpha addition for 24 hrs by ELISA; format: cell-based; summary of the method: as §1
[12] = molecular target: Prostaglandin G/H synthase 1 (Homo sapiens, UniProt P23219); experiment: Inhibition of COX-1 (unknown origin)
Prostaglandin E synthase [13] = molecular target: T3, Prostaglandin E synthase; experiment: Inhibition of mPGES1 in human A549 cells assessed as reduction in PGE2 production; format: cell-based
[14] = molecular target: T1, Polyunsaturated fatty acid 5-lipoxygenase (Homo sapiens); settings: 10 uM
HeLa [15] = experiment: Increase in NFkappaB mRNA expression in human HeLa cells at 50 uM by RT-PCR method relative to control; format: functional; summary of the method: as §2
[16] = molecular target: T4, Prostaglandin E synthase/G/H synthase 2 (Homo sapiens); experiment: Inhibition of COX-2/mPGES1 in human HeLa cells assessed as reduction in TNF-alpha induced PGE2 production at 50 uM preincubated for 15 mins followed by arachidonic acid addition for 15 mins by ELISA; format: cell-based; summary of the method: as §3
HeLa [17] = experiment: Inhibition of mPGES1 mRNA expression in human HeLa cells at 50 uM by RT-PCR method; format: functional, cell-based; summary of the method: as §2
HeLa [18] = experiment: Increase in IL-6 mRNA expression in human HeLa cells at 50 uM by RT-PCR method relative to control; format: functional; summary of the method: as §2
HeLa [19] = experiment: Inhibition of COX-2 mRNA expression in human HeLa cells at 50 uM by RT-PCR method; format: functional, cell-based; summary of the method: as §2
HeLa [20] = experiment: Increase in IFN-gamma mRNA expression in human HeLa cells at 50 uM by RT-PCR method relative to control; format: functional; summary of the method: as §2
[21] = molecular target: T4, Prostaglandin E synthase/G/H synthase 2 (Homo sapiens); experiment: Inhibition of COX-2/mPGES1 in human HeLa cells assessed as reduction in TNF-alpha induced PGE2 production at 50 uM after 15 mins followed by ELISA; format: cell-based; summary of the method: as §4
HeLa [22] = experiment: Increase in TGF-beta3 mRNA expression in human HeLa cells at 50 uM by RT-PCR method relative to control; format: functional; summary of the method: as §2
[23] = substrate: COc1cc(-c2cc3cccc(O)c3c(=O)o2)cc(OC)c1OC; settings: Homo sapiens; 10 uM
[24] = substrate: COc1cc(-c2cc3cccc(O)c3c(=O)o2)cc(OC)c1OC; settings: Homo sapiens; 30 uM
[25] = substrate: COc1cc(-c2cc3cccc(O)c3c(=O)o2)cc(OC)c1OC; settings: Homo sapiens; 10 uM; remark: listed apart in the source
[26] = substrate: O=c1oc(-c2ccc(O)c(O)c2)cc2ccccc12; settings: Homo sapiens; 10 uM
[27] = substrate: O=c1oc(-c2ccc(O)c(O)c2)cc2ccccc12; settings: Homo sapiens; 10 uM; remark: listed apart in the source
[28] = substrate: O=c1oc(-c2ccc(O)c(O)c2)cc2ccccc12; settings: Homo sapiens; 50 uM
[29] = substrate: O=c1oc(-c2ccc(O)c(O)c2)cc2ccccc12; settings: Homo sapiens; 50 uM; remark: listed apart in the source
[30] = substrate: COc1cc(-c2cc3cccc(O)c3c(=O)o2)cc(OC)c1OC; settings: Homo sapiens; 30 uM; remark: listed apart in the source

T4 sequence (P35354 whole entry, looked up, one chain of several): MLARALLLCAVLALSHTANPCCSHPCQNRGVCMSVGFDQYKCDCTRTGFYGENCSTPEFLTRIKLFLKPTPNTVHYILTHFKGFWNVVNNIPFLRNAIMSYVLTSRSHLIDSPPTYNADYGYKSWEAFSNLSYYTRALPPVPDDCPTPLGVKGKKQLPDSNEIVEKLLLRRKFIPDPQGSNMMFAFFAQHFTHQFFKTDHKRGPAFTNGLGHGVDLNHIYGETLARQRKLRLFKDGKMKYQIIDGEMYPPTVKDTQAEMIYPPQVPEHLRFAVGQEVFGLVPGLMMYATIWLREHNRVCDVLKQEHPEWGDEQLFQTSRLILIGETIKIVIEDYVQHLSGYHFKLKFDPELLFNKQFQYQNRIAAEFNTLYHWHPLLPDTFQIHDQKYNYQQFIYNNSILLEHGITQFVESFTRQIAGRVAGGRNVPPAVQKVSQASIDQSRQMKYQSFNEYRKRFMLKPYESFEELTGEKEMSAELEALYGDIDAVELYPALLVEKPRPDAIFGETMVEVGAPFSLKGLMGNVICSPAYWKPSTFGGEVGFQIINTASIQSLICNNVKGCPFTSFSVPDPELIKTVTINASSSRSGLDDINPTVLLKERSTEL
Chain of Prostaglandin G/H synthase 1 (P23219 whole entry): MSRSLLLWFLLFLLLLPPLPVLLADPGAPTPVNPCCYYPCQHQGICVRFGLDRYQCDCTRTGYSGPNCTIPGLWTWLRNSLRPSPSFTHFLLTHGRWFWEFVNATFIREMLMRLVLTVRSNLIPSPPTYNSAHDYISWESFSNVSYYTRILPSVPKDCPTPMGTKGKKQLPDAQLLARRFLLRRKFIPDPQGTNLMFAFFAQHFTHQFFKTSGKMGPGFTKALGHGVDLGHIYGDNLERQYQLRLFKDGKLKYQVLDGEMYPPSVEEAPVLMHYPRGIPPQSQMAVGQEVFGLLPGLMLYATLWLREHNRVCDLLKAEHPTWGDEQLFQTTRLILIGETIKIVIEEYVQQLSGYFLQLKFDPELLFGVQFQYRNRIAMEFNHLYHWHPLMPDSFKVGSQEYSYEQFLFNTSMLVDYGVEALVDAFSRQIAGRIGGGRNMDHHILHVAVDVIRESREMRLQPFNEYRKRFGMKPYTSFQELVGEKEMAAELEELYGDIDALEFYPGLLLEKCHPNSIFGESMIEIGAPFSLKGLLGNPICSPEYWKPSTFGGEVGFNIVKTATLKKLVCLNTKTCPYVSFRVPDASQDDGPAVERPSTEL

Molecule | Activity [1] | viability at 24 h, 50 µM [2] | inhibition [3] | inhibition [4] | also measured
COc1ccc(-c2cc3cccc(O)c3c(=O)o2)cc1O | 17.8% | 77.4% | 59.1% | 44% | IC50 (Prostaglandin E synthase [5]): 11.3 µM
O=c1oc(-c2ccccc2)cc2cccc(O)c12 | 13.4% | 75.6% | 55.3% | 60% | 
O=c1oc(-c2ccc(O)cc2)cc2cccc(O)c12 | 12.6% | 70.6% | 36.4% | 74% | IC50 (Prostaglandin E synthase [5]): 7.1 µM
COc1cc(O)c2c(=O)oc(-c3cc(OC)c(OC)c(OC)c3)cc2c1 | 15.4% | 60.5% | 36.2% | 14% | 
COc1cc(-c2cc3cccc(O)c3c(=O)o2)ccc1O | 36.2% | 79.8% | 35.6% | 75% | 
CC(c1cc2ccccc2s1)N(O)C(N)=O (centres undefined) [ZILEUTON] | 33.6% | 78% |  | 50% | 
COc1cc(O)c2c(=O)oc(-c3ccccc3)cc2c1 | 16.6% | 78.1% | 49.2% | 54% | 
CC1(C)Cc2c(-c3ccccc3)c(-c3ccc(Cl)cc3)c(CC(=O)O)n2C1 [LICOFELONE] |  | 85% | 71% |  | inhibition (HeLa [6]): Active; inhibition [7]: 54.7%; inhibition [8]: 81%; inhibition (HeLa [9]): Active; IC50 [10]: 0.5 µM; inhibition [11]: 48%; IC50 [12]: 0.8 µM; EC50 (Prostaglandin E synthase [13]): 0.1 µM
O=C1O[C@H]([C@@H](O)CO)C(O)=C1O | 82.2% |  |  |  | 
COc1cc(-c2cc3ccccc3c(=O)o2)ccc1O | 47.8% | 65% | 78.8% | 73% | IC50 [10]: 22.8 µM
COc1cc(-c2cc3cccc(O)c3c(=O)o2)cc(OC)c1OC | 12 to 12.4% | 80.2% | 80 to 80.3% | 68% | IC50 [10]: 12.4 µM; inhibition [14]: Active
COc1ccc(-c2cc3ccccc3c(=O)o2)cc1O | 20% | 70.5% | 65.9% | 18% | IC50 (Prostaglandin E synthase [5]): 9.7 µM
COc1cc(-c2cc3ccccc3c(=O)o2)cc(OC)c1OC | 15.8% | 75.7% | 72% | 73% | IC50 [10]: 20.9 µM; IC50 (Prostaglandin E synthase [5]): 9.3 µM
O=c1oc(-c2ccc(O)c(O)c2)cc2cccc(O)c12 [THUNBERGINOL A] | 49% | 68.7% | 40.9% | 74% | fold change (FC) (HeLa [15]): 1; inhibition [16]: 17%; inhibition (HeLa [17]): Active; fold change (FC) (HeLa [18]): 1; inhibition (HeLa [19]): Active; fold change (FC) (HeLa [20]): 9.6; inhibition [21]: 75%; fold change (FC) (HeLa [22]): 1
O=c1oc(-c2ccc(O)c(O)c2)cc2ccccc12 | 53 to 53.2% | 78.7% | 84.1% | 78% | fold change (FC) (HeLa [15]): 1; inhibition [16]: 44%; inhibition (HeLa [17]): Active; fold change (FC) (HeLa [18]): 1; inhibition (HeLa [19]): Active; fold change (FC) (HeLa [20]): 5.6; IC50 [10]: 4.6 µM; inhibition [21]: 76%; fold change (FC) (HeLa [22]): 1
O=c1oc(-c2ccccc2)cc2ccccc12 | 14% | 76.7% | 50% | 75% | IC50 (Prostaglandin E synthase [5]): 9.5 µM
O=c1oc(-c2ccc(O)cc2)cc2ccccc12 | 17% | 81.4% | 34.1% | 65% | 
B1 |  |  |  |  | Km [23]: 1.2 µM; Vmax [24]: 0.93 nmol/min; Vmax [25]: 0.83 nmol/min; Km [26]: 1.38 µM; Vmax [27]: 0.93 nmol/min; Km [28]: 1.17 µM; Vmax [29]: 0.64 nmol/min; Km [30]: 1.45 µM
